In ChEMBL document CHEMBL5649170, “Sustained microglial depletion with CSF1R inhibitor impairs parenchymal plaque development in an Alzheimer's disease model” (Nat Commun, 2019):
Activity calls are given as the source filed them. No cut-off for these calls is given here.

Assays:
[1] = Drug concentration in 5XFAD mouse plasma at 75 ppm administered as rodent chow starting from 1.5 months and measured after 5 months; type: ADME, cell-free; conditions: route po, time 3.5 months
How it was run: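 WT or 5xFAD mice were fed PLX3397 in AIN-76A chow at 600 ppm or 75 ppm from 1.5 to 5 months of age. Terminal brain and plasma drug concentrations were determined at study end.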

[2] = test system: Mus musculus; test: Antialzheimer activity in 5XFAD mouse assessed as microglial numbers by measuring number of Iba positive cells per FOV in somatosensory cortex at 75 ppm administered as rodent chow starting from 1.5 months and measured after 5 months by immunolabeling based confocal microscopic analysis (reference value: 281 to 613); type: functional; conditions: route po, time 3.5 months, 2555 h
How it was run: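 5xFAD mice fed PLX3397 at 75 ppm in AIN-76A chow from 1.5 to 5 months of age; retrosplenial and somatosensory cortex sections stained with Thio-S and immunolabeled for IBA1; confocal imaging, IBA1+ cells and plaques quantified per region; two-tailed independent t-test, n = 4–5 per group, mean ± SEM.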

[3] = molecular target: Calcium/calmodulin-dependent protein kinase type 1 (Homo sapiens, UniProt Q14012); test: Inhibition of CAMK1 (unknown origin)
Sequence of Calcium/calmodulin-dependent protein kinase type 1 (Q14012 whole entry): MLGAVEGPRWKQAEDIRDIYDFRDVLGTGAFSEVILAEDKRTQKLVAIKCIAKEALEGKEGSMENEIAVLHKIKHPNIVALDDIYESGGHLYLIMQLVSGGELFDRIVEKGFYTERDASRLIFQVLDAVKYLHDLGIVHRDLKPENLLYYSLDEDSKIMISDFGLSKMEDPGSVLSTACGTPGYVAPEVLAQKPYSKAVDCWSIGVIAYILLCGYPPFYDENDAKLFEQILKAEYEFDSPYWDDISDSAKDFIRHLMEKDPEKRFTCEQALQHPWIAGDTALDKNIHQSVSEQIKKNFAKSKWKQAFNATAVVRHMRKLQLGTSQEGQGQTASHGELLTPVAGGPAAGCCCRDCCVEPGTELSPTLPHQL

[4] = molecular target: Tyrosine-protein kinase Lyn (Homo sapiens, UniProt P07948); test: Inhibition of LYN_A (unknown origin)
Sequence of Tyrosine-protein kinase Lyn (P07948 whole entry): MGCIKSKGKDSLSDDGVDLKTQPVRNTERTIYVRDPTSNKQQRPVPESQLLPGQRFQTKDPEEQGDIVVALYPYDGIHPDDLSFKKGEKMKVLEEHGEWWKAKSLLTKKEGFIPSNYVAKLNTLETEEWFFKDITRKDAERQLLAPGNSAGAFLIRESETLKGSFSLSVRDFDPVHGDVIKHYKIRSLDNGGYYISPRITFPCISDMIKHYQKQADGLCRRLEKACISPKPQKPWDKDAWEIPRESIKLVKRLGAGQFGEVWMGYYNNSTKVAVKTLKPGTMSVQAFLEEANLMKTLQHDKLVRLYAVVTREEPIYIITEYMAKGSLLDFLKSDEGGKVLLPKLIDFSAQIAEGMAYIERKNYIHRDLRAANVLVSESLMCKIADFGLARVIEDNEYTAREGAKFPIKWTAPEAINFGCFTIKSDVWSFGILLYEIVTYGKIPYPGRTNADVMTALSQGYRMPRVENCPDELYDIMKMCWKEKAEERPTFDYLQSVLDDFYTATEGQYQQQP

[5] = molecular target: Maternal embryonic leucine zipper kinase (Homo sapiens, UniProt Q14680); test: Inhibition of MELK (unknown origin)
Sequence of Maternal embryonic leucine zipper kinase (Q14680 whole entry): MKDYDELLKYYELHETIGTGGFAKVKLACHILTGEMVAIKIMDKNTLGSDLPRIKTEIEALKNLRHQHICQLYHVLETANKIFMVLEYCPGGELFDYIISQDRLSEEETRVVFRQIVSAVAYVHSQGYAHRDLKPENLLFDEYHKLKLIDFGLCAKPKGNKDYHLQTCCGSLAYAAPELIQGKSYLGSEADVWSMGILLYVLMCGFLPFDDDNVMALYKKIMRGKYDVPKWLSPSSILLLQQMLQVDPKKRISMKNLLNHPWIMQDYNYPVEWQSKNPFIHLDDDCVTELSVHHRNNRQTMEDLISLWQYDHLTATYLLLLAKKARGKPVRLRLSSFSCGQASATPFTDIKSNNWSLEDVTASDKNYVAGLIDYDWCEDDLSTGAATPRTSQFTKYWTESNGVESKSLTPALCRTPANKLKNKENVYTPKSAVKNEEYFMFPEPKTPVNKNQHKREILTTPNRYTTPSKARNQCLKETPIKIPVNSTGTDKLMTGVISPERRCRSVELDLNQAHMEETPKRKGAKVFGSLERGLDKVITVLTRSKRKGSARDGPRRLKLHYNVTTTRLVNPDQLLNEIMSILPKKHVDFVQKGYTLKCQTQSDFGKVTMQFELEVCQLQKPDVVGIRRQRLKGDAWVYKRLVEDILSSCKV

[6] = molecular target: Serine/threonine-protein kinase Nek9 (Homo sapiens, UniProt Q8TD19); test: Inhibition of NEK9 (unknown origin)
Sequence of Serine/threonine-protein kinase Nek9 (Q8TD19 whole entry): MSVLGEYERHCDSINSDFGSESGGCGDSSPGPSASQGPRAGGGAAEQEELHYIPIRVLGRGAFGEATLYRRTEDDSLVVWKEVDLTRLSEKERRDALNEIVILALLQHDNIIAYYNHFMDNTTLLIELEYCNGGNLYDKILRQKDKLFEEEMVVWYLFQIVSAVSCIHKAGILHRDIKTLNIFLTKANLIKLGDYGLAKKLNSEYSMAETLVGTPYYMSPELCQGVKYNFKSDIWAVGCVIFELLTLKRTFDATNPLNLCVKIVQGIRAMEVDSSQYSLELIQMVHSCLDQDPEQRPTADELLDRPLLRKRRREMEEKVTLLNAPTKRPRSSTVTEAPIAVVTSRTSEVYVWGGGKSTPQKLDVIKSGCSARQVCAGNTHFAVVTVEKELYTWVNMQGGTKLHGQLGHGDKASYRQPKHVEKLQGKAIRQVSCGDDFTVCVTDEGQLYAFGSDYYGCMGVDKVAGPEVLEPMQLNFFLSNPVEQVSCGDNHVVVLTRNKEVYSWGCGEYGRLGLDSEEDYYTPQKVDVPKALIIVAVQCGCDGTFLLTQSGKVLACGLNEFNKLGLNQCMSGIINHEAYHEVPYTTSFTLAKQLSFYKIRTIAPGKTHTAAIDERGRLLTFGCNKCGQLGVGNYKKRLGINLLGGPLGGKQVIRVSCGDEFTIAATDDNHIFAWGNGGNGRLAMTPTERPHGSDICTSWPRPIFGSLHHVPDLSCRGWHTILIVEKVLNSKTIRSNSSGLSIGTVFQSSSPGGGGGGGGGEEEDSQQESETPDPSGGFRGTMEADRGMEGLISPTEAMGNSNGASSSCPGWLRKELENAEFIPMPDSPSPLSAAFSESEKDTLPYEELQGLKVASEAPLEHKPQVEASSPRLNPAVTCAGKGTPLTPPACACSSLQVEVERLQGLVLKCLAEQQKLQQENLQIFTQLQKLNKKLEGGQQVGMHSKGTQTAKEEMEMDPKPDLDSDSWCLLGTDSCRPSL

[7] = Cmax in mouse at 45 mg/kg, po administered as single dose via gavage; type: ADME, organism-based; conditions: in vivo
[8] = Cmax in female rat at 45 mg/kg, po administered as single dose via gavage; type: ADME, organism-based; conditions: in vivo
[9] = test system: Mus musculus; test: Effect on circulating leukocytes in wildtype mouse assessed as percentage of CD45+/PI- cells expressing CD11c at 1200 ppm administered as rodent chow for 10 to 24 weeks (reference value: 34.7 to 54.3 %); type: functional; conditions: route po, time 10-24 weeks
[10] = test system: Mus musculus; test: Antialzheimer activity in 5XFAD mouse assessed as microglial elimination at 1200 ppm administered as rodent chow for 24 weeks relative to control; type: functional; conditions: route po
[11] = test system: Mus musculus; test: Antialzheimer activity in 5XFAD mouse assessed as time spent in open arm at 1200 ppm administered as rodent chow for 10 to 24 weeks by Elevated plus maze test (reference value: 34.1 to 208.9 sec); type: functional; conditions: route po, time 10-24 weeks
[12] = test system: Mus musculus; test: Antialzheimer activity in 5XFAD mouse assessed as number of S100bteta positive cells per FOV in somatosensory cortex at 1200 ppm administered as rodent chow for 10 to 24 weeks by immunolabelling based confocal microscopic analysis (reference value: 283 to 357); type: functional; conditions: route po, time 10-24 weeks
[13] = test system: Mus musculus; test: Antialzheimer activity in 5XFAD mouse assessed as ApoE immunoreactivity by measuring ApoE intensity of plaque core in cortex at 1200 ppm administered as rodent chow starting from 1.5 months and measured after 7 months by immunolabeling based confocal microscopic analysis (reference value: 13.88 to 87.23 a.u.); type: functional; conditions: route po, time 5.5 months, 4015 h
[14] = test system: Mus musculus; test: Antialzheimer activity in 5XFAD mouse assessed as ApoE immunoreactivity by measuring reduction in core ApoE in cortex at 1200 ppm administered as rodent chow starting from 1.5 months and measured after 7 months by immunolabeling based confocal microscopic analysis relative to control; type: functional; set-up: scale not given: the % may be the effect or the level left; conditions: route po, time 5.5 months, 4015 h
[15] = Effect on Pcdhac1 gene expression in wildtype mouse hippocampus assessed as percent change in Reads Per kilo base per Million mapped reads at 1200 ppm administered as rodent chow starting from 1.5 months and measured after 7 months by RNA-Seq analysis (reference value: 88.246 to 122.665 %); type: functional; conditions: route po, time 5.5 months, 4015 h
[16] = Effect on Nos1ap gene expression in wildtype mouse hippocampus assessed as percent change in Reads Per kilo base per Million mapped reads at 1200 ppm administered as rodent chow starting from 1.5 months and measured after 7 months by RNA-Seq analysis (reference value: 90.677 to 108.278 %); type: functional; conditions: route po, time 5.5 months, 4015 h
[17] = Prevention of Zfp286 gene downregulation in 5XFAD mouse hippocampus assessed as percent change in Reads Per kilo base per Million mapped reads at 1200 ppm administered as rodent chow starting from 1.5 months and measured after 7 months by RNA-Seq analysis (reference value: 71.833 to 84.581 %); type: functional; conditions: route po, time 5.5 months, 4015 h
[18] = test system: Mus musculus; test: Prevention of Grn gene upregulation in 5XFAD mouse hippocampus at 1200 ppm administered as rodent chow starting from 1.5 months and measured after 7 months by Nanostring analysis; type: functional, tissue-based; conditions: route po, time 5.5 months
[19] = molecular target: T1, Macrophage colony-stimulating factor 1 receptor (Mus musculus) (UniProt P09581); test: (§1) In vivo inhibition of CSF1R in wildtype mouse assessed as number of Iba1 positive cells per FOV in […] cortex at 1200 ppm administered as rodent chow starting from 1.5 months to 4 months followed by compound removal and measured after 1 months by immunolabelling based confocal microscopic analysis (reference value: 193 to 236); type: functional; conditions: route po, time 2.5 months
T1 sequence (whole entry): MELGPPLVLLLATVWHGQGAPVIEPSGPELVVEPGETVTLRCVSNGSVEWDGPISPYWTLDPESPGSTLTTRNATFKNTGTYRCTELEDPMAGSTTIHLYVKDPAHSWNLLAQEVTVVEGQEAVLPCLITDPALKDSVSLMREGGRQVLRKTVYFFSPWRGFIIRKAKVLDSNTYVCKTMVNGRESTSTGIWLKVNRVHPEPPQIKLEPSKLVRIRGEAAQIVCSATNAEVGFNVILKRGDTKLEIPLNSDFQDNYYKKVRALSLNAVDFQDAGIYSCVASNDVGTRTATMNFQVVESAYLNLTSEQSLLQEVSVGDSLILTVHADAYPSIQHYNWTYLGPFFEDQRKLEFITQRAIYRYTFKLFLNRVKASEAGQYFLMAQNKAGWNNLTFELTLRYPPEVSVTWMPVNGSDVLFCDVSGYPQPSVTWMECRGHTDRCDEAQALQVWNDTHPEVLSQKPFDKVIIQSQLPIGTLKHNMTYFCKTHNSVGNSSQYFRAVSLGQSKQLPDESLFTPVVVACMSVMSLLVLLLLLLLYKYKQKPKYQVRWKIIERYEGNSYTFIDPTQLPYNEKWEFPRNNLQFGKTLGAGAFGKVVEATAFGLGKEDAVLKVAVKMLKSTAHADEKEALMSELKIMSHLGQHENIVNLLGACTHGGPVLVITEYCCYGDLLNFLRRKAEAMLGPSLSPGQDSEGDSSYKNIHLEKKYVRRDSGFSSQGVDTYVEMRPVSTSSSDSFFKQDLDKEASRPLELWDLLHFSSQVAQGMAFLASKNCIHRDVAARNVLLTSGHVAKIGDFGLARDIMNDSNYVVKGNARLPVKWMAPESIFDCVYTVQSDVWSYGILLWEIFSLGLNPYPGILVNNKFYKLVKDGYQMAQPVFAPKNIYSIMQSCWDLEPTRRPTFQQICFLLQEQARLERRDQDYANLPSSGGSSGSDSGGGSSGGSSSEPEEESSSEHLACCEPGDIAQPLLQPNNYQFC

[20] = test system: Mus musculus; test: as §1, with “Antialzheimer activity” for “In vivo inhibition of CSF1R”, “5XFAD” for “wildtype”, “210” for “193”, “529)” for “236)”; type: functional; conditions: route po, time 2.5 months, 1825 h
How it was run: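 For the repopulation paradigm, 5xFAD mice ate 1200 ppm PLX5622 chow from 1.5 to 4 months of age. Inhibitor chow was then withdrawn, and brains were examined one month later. Sections were stained with Thio-S and immunolabeled for IBA1, then analysed by confocal microscopy in cortical regions.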

| SMILES | concentration at 2555 h [1] [µM] | Activity [2] | IC50 [3] [µM] | IC50 [4] [µM] | IC50 [5] [µM] | IC50 [6] [µM] | Cmax [7] [ng/mL] | Cmax [8] [ng/mL] | Activity [9] [%] | Activity [10] [%] | Time [11] [s] | Activity [12] | Flu intensity [13] [a.u.] | Activity [14] [%] | Activity [15] [%] | Activity [16] [%] | Activity [17] [%] | Activity [18] | Activity [19] | Activity [20] |
| --- | --- | --- | --- | --- | --- | --- | --- | --- | --- | --- | --- | --- | --- | --- | --- | --- | --- | --- | --- | --- |
| FC(F)(F)c1ccc(CNc2ccc(Cc3c[nH]c4ncc(Cl)cc34)cn2)cn1 [PEXIDARTINIB] | 15 | 345 | – | – | – | – | – | – | – | – | – | – | – | – | – | – | – | – | – | – |
| COc1ncc(F)cc1CNc1ccc(Cc2c[nH]c3ncc(C)cc23)c(F)n1 [PLX-5622] | – | – | > 1 | > 1 | > 1 | > 1 | 26300 | 15600 | 31.4 | 97 | 157.6 | 307 | 4.57 | ~50 | 63.951 | 78.494 | 91.857 | Active | 51 | 66 |
